# From ChEMBL document CHEMBL1129568, “Structure-activity relationships of the antimalarial agent artemisinin. 3. Total synthesis of (+)-13-carbaartemisinin and related tetra- and tricyclic structures” (J Med Chem, 1996)
# Assays:
# Plasmodium falciparum [1] = assay: In vitro antimalarial activity for Plasmodium falciparum W2; format: functional, organism-based
# Plasmodium falciparum [2] = assay: In vitro antimalarial activity for Plasmodium falciparum D6; format: functional, organism-based
# Plasmodium falciparum [3] = assay: In vitro antimalarial activity for Plasmodium falciparum D6; Not active; format: functional, organism-based
# Plasmodium falciparum [4] = assay: In vitro antimalarial activity for Plasmodium falciparum W2; Not active; format: functional, organism-based
# Plasmodium falciparum [5] = assay: In vitro antimalarial activity against Plasmodium falciparum W-2 relative to artemisinin; format: functional
# Method in brief: (§1)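 Relative potency is the artemisinin IC50 divided by the analog IC50, × 100%, with artemisinin set at 100%. Tested in vitro against P. falciparum D-6 or W-2.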
# Plasmodium falciparum [6] = assay: In vitro antimalarial activity against Plasmodium falciparum D6 relative to artemisinin; format: functional; method in brief: as §1
# Plasmodium falciparum [7] = assay: In vitro antimalarial activity for Plasmodium falciparum W2 in LDH […] assay; format: functional, organism-based
# Method in brief: (§2)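 In vitro test against P. falciparum D-6 or W-2 using Makler's parasite lactate dehydrogenase (pLDH) assay, which reads out parasite pLDH enzyme activity. Run at the University of Mississippi.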
# Plasmodium falciparum [8] = assay: In vitro antimalarial activity for Plasmodium falciparum D6 in LDH […] assay; format: functional, organism-based; method in brief: as §2
Structure (SMILES),IC50 (Plasmodium falciparum [1]) [µg/mL],IC50 (Plasmodium falciparum [2]) [µg/mL],IC50 (Plasmodium falciparum [3]),IC50 (Plasmodium falciparum [4]),Relative activity (Plasmodium falciparum [5]),Relative activity (Plasmodium falciparum [6]),IC50 (Plasmodium falciparum [7]) [µg/mL],IC50 (Plasmodium falciparum [8]) [ng/mL]
C[C@@H]1CC[C@@H]([C@@H](C)CO)[C@@]23CC[C@@](C)(CC[C@@H]12)OO3,1.5,0.3,–,–,–,–,–,–
C[C@@H]1CC[C@@H]([C@@H](C)COCc2ccccc2)[C@@]23C=C[C@@](C)(CC[C@@H]12)OO3,–,–,Not Active,Not Active,–,–,–,–
C[C@@H]1CC[C@@H]([C@@H](C)CO)[C@@]23C=C[C@@](C)(CC[C@@H]12)OO3,–,1,–,Not Active,–,–,–,–
COC[C@H](C)[C@@H]1CC[C@@H](C)[C@@H]2CC[C@]3(C)CC[C@@]21OO3,0.7,0.31,–,–,–,–,–,–
C[C@@H]1CC[C@H]2[C@@H](C)CO[C@H]3C[C@]4(C)CC[C@@H]1[C@@]32OO4,0.00078,0.00172,–,–,58,53,–,–
COC[C@H](C)[C@@H]1CC[C@@H](C)[C@@H]2CC[C@]3(C)C=C[C@@]21OO3,–,0.92,–,Not Active,–,–,–,–
C[C@@H]1CC[C@@H]([C@@H](C)COCc2ccccc2)[C@@]23CC[C@@](C)(CC[C@@H]12)OO3,0.66,0.29,–,–,–,–,–,–
C[C@@H]1CC[C@H]2[C@@H](C)CO[C@@H]3C[C@@]4(C)CC[C@@H]1[C@]32OO4,0.00279,0.00287,–,–,16,32,–,–
C[C@@H]1CC[C@H]2[C@@H](C)C(=O)O[C@@H]3C[C@@]4(C)CC[C@@H]1[C@]32OO4,0.0126,0.0388,–,–,11,23.3,0.02,6
C[C@@H]1CC[C@H]2[C@@H](C)C(=O)O[C@@H]3O[C@@]4(C)CC[C@@H]1[C@]32OO4 [ARTEMISININ],0.00048,0.00097,–,–,100,100,0.0022,1.4
